Each block holds one molecule with its values, some of them ahead of it.
Columns and labels:
[1] = target: 11-beta-hydroxysteroid dehydrogenase 1 (Mus musculus, UniProt P50172); assay: Inhibitory activity against mouse 11beta-HSD1
[2] = target: T1, 11-beta-hydroxysteroid dehydrogenase type 2 (Homo sapiens, UniProt P80365); assay: Inhibitory activity against human 11beta-HSD2
T1 sequence (P80365 whole entry): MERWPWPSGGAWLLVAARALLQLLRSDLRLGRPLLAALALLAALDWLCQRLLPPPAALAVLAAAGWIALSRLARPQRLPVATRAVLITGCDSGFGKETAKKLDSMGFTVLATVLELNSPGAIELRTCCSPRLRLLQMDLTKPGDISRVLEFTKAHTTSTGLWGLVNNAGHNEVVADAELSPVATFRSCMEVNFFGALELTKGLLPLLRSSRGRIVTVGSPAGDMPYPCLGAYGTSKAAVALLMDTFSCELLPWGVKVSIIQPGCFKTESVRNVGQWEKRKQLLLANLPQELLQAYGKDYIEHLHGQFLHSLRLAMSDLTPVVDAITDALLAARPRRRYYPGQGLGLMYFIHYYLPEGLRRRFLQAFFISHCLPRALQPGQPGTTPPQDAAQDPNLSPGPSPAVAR

[3] = target: T2, 11-beta-hydroxysteroid dehydrogenase type 2 (Mus musculus, UniProt P51661); assay: Inhibitory activity against mouse 11beta-HSD2
T2 sequence (P51661 whole entry): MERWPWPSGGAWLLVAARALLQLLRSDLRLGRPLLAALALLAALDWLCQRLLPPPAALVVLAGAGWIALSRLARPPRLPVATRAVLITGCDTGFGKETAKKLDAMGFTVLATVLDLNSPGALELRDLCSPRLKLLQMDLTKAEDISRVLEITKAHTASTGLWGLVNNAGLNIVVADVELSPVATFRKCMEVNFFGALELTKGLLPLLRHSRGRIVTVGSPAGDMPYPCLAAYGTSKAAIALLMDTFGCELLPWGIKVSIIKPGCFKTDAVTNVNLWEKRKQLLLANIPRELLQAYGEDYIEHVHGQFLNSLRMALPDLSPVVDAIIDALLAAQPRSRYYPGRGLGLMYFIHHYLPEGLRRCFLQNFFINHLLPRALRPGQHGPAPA

[4] = target: T3, 11-beta-hydroxysteroid dehydrogenase 1 (Homo sapiens, UniProt P28845); assay: Inhibitory activity against human 11beta-HSD1
Target sequence in this assay (P28845 whole entry): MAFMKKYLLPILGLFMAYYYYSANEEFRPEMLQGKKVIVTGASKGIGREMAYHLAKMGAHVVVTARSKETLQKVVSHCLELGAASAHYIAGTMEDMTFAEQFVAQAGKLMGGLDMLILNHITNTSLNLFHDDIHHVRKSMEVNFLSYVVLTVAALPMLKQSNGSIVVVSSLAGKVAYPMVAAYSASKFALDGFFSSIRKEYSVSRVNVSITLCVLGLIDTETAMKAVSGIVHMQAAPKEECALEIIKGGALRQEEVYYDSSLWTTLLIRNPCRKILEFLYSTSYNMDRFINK

[5] = target: T3, 11-beta-hydroxysteroid dehydrogenase 1; assay: In vivo inhibition of 11beta-HSD1 at 1 h (10 mg/kg, po) assessed by extent of cortisone to cortisol conversion; format: functional, organism-based
How it was run: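 Oral dosing at 10 mg/kg, followed by exogenous [3H]cortisone as the 11β-HSD1 substrate. In vivo enzyme activity is read out as the extent of conversion to [3H]cortisol, reported as % inhibition.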
Target sequence in this assay (P28845 whole entry, looked up): as the sequence (P28845 whole entry) above

Mus musculus [6] = organism: Mus musculus; assay: (§1) Plasma clearance in mouse; format: ADME, organism-based; settings: in vivo
[7] = Oral bioavailability in mouse; format: ADME, organism-based; settings: in vivo
[8] = Oral bioavailability in rat; format: ADME, organism-based; settings: in vivo
[9] = Half life in mouse; format: ADME, organism-based; settings: in vivo
[10] = Oral bioavailability in dog; format: ADME, organism-based, Canis lupus familiaris; settings: in vivo
Canis familiaris = organism: Canis familiaris; assay: AUC in dog; format: ADME, organism-based, Canis lupus familiaris, Plasma; settings: in vivo
[11] = Half life in dog; format: ADME, organism-based, Canis lupus familiaris; settings: in vivo
[12] = Half life in rat; format: ADME, organism-based; settings: in vivo
Mus musculus [13] = organism: Mus musculus; assay: AUC in mouse; format: ADME, organism-based, Plasma; settings: in vivo
Rattus norvegicus = organism: Rattus norvegicus; assay: AUC in rat; format: ADME, organism-based, Plasma; settings: in vivo
[14] = as §1; format: ADME, organism-based; settings: plasma
[15] = plasma clearance in dog; format: ADME, organism-based, Canis lupus familiaris
[16] = Plasma clearance in rat; format: ADME, organism-based
[17] = target: T4, 11-beta-hydroxysteroid dehydrogenase type 2 (Homo sapiens) (UniProt P80365); assay: Inhibitory activity against human 11beta-HSD2 at 4 uM
T4 sequence (whole entry): T1 sequence (P80365 whole entry)

Sequence of 11-beta-hydroxysteroid dehydrogenase 1 (Mus musculus, UniProt P50172) (P50172 whole entry): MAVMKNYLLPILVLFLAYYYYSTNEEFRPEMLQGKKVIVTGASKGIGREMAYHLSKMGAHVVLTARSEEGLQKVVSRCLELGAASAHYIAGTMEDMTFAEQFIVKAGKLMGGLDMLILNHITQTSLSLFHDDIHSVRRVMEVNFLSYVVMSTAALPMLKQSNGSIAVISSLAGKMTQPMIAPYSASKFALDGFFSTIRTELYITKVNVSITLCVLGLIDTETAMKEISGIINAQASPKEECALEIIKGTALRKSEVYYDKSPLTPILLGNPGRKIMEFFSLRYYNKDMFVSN

- IC50 [1]: 3.2 nM
Structure (SMILES): Cn1c(-c2ccccc2Cl)nnc1C12CCC(c3nc(-c4ccc(F)cc4)no3)(CC1)CC2

- IC50 [1]: 1.6 nM
Structure (SMILES): Cn1c(-c2ccccc2C(F)(F)F)nnc1C12CCC(c3n[nH]c(-c4ccc(F)cc4)n3)(CC1)CC2

- IC50 [1]: 4.5 nM
Structure (SMILES): COc1ccc(-c2noc(C34CCC(c5nnc(-c6ccccc6C(F)(F)F)n5C)(CC3)CC4)n2)cn1

- IC50 [1]: 5 nM
Structure (SMILES): Cn1c(-c2ccccc2C(F)(F)F)nnc1C12CCC(c3nnc(-c4ccc(F)cc4)o3)(CC1)CC2

- IC50 [1]: 22 nM
Structure (SMILES): Cn1c(-c2ccccc2C(F)(F)F)nnc1C12CCC(c3nc(-c4ccc(=O)n(C)c4)no3)(CC1)CC2

- IC50 [2]: > 4000 nM
- IC50 [1]: 136 nM
- IC50 [3]: > 4 µM
- IC50 [4]: 289 nM
Structure (SMILES): Cc1noc(C23CCC(c4nnc5n4CCCCCC5)(CC2)CC3)n1

- IC50 [1]: 12 nM
Structure (SMILES): COc1ccc(-c2nnc(C34CCC(c5nc(-c6ccc(F)cc6)no5)(CC3)CC4)n2C)c(Cl)c1

- IC50 [1]: 2 nM
Structure (SMILES): Cn1c(-c2ccccc2C(F)(F)F)nnc1C12CCC(c3nc(-c4ccc(Cl)cc4)no3)(CC1)CC2

- IC50 [1]: 2.4 nM
Structure (SMILES): Cn1c(-c2ccccc2C(F)(F)F)nnc1C12CCC(c3nc(-c4ccc(F)cc4)c[nH]3)(CC1)CC2

- IC50 [1]: < 0.98 nM
Structure (SMILES): Cn1c(-c2ccccc2C(F)(F)F)nnc1C12CCC(c3nc(-c4ccc(S(=O)(=O)C(F)(F)F)cc4)no3)(CC1)CC2

- IC50 [1]: 29 nM
Structure (SMILES): Cn1c(-c2ccccc2S(C)(=O)=O)nnc1C12CCC(c3nc(-c4ccc(F)cc4)no3)(CC1)CC2

- IC50 [1]: 9.5 nM
Structure (SMILES): Cn1c(-c2ccccc2C(F)(F)F)nnc1C12CCC(c3nc(-c4cccc(S(C)(=O)=O)c4)no3)(CC1)CC2

- IC50 [1]: 5.2 nM
Structure (SMILES): Cn1c(-c2ccccc2OC(F)F)nnc1C12CCC(c3nc(-c4ccc(F)cc4)no3)(CC1)CC2

- IC50 [1]: 2.3 nM
Structure (SMILES): COc1cc(O)ccc1-c1nnc(C23CCC(c4nc(-c5ccc(F)cc5)no4)(CC2)CC3)n1C

- inhibition [5]: 74%
- IC50 [2]: 183 nM
- IC50 [1]: 3 nM
- IC50 [3]: 2.1 µM
- CL (Mus musculus [6]): 14.1 mL/min/kg
- IC50 [4]: 5 nM
- bioavailability [7]: 6%
Structure (SMILES): CCCCCC12CCC(c3nnc4n3CCCCCC4)(CC1)CC2

- IC50 [1]: < 1 nM
Structure (SMILES): Cn1c(-c2ccccc2C(F)(F)F)nnc1C12CCC(c3noc(-c4ccc(F)cc4)n3)(CC1)CC2

- bioavailability [8]: 83%
- half-life [9]: 1060 min
- bioavailability [10]: 100%
- IC50 [1]: 1.9 nM
- AUC (Canis familiaris): 9.55 uMh
- half-life [11]: 592 min
- half-life [12]: 306 min
- AUC (Mus musculus [13]): 5.7 uMh
- AUC (Rattus norvegicus): 6.2 uMh
- clearance [14]: 5.88 mL/min/kg
- clearance [15]: 3.51 mL/min/kg
- bioavailability [7]: 58%
- clearance [16]: 5.39 mL/min/kg
Structure (SMILES): Cn1c(-c2ccccc2C(F)(F)F)nnc1C12CCC(c3nc(-c4ccc(F)cc4)no3)(CC1)CC2

- inhibition [5]: 99%
- IC50 [1]: 3 nM
- clearance [14]: 273 mL/min/kg
- IC50 [4]: 2 nM
- bioavailability [7]: 21%
Structure (SMILES): CCCCCC12CCC(c3nnc(-c4ccccc4C(F)(F)F)n3C)(CC1)CC2

- IC50 [1]: 17 nM
- IC50 [3]: 4 µM
Structure (SMILES): Clc1ccc(-c2noc(C34CCC(c5nnc6n5CCCCCC6)(CC3)CC4)n2)cc1

- IC50 [1]: < 3.9 nM
- IC50 [3]: > 4 µM
- IC50 [4]: 170 nM
- inhibition [17]: 61%
Structure (SMILES): C1CCCn2c(nnc2C23CCC(c4nc(CC5CC5)no4)(CC2)CC3)CC1

- IC50 [1]: < 1 nM
Structure (SMILES): Cn1c(-c2ccccc2C(F)(F)F)nnc1C12CCC(c3nc(-c4ccc(C(O)C(F)(F)F)cc4)no3)(CC1)CC2 (stereo not given)

- IC50 [2]: > 4000 nM
- IC50 [1]: 68 nM
- IC50 [3]: > 4 µM
- IC50 [4]: 110 nM
Structure (SMILES): COC(=O)C12CCC(c3nnc4n3CCCCCC4)(CC1)CC2

- IC50 [1]: 1.8 nM
Structure (SMILES): Cn1c(-c2ccccc2C(F)(F)F)nnc1C12CCC(c3nc(-c4ccc(S(C)(=O)=O)cc4)no3)(CC1)CC2

Reference: ChEMBL document CHEMBL1141865, “Discovery of 4-heteroarylbicyclo[2.2.2]octyltriazoles as potent and selective inhibitors of 11beta-HSD1: novel therapeutic agents for the treatment of metabolic syndrome” (Bioorg Med Chem Lett, 2005)
